An excerpt weighted towards active compounds, which were near 9% of everything screened.
mHtt clearance: clearance of mutant huntingtin inclusions, primary screen, imaging, HeLa Exon1htt(103Q)mCFP, confocal imaging. aggregate imaging; zero = plate's median compound well. inhibition, % at 1.5 µM. 47,000 compounds, 0.42% hits. AID 853, 2007;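 active means inhibition of aggregate fluorescence above about 70%, also judged a hit by eye on the cell image, limit read from the data, passing the limit was not always enough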;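 further: cells exposed to compound for three days before fixation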
M1 ag: M1 muscarinic receptor agonists, primary screen, CHO-M1 cells, Fluo-4 calcium, agonist mode | Fluo-4 calcium fluorescence; stronger effect = higher value | 64,000 compounds, 3% hits | B-score at 10 µM | Muscarinic acetylcholine receptor M1;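 active means fluorescence rise, raw or as B-score row- and column-corrected plate score, outside the 99.7% band of its plate's samples, either direction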
AP ELISA ortho: alternative complement pathway inhibitors, primary screen, biochemical, ELISA, human serum, orthogonally pooled compounds | inhibition, % at 5 µM | LPS-coated ELISA, C3 deposition; tested in compound mixtures | 62,000 compounds, 0.08% hits;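 active means inhibition above 30% in each of the two pooled mixtures holding the compound, so the lower value exceeds 30%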
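Medium: diluted human serum in Mg2+-EGTA GVB++. Assay system: human serum complement alternative pathway, C3 deposition onto LPS. Also added: Plate-bound LPS. Technique: Anti-C3 ELISA, OD 450 nm. Measure: percent inhibition. Incubation: 1 h at 37 °C. Dosing: 5 µM each compound, pools of ten, 50 µM per pool.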
D1 allo mod: D1 CRE-luciferase signal change, two-sided – cell-based, HEK293 D1, dopamine EC30, D1 allosteric modulator project, primary screen; D(1A) dopamine receptor (Homo sapiens), P21728; B-score at 10 µM; dopamine EC30 potentiation; actives deviate in either direction; 58,000 compounds, 5.9% hits;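 active means luminescence count or its row- and column-corrected plate score outside the 99.7% band of the plate's sample wells, on either side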
Target sequence (P21728 whole entry, looked up): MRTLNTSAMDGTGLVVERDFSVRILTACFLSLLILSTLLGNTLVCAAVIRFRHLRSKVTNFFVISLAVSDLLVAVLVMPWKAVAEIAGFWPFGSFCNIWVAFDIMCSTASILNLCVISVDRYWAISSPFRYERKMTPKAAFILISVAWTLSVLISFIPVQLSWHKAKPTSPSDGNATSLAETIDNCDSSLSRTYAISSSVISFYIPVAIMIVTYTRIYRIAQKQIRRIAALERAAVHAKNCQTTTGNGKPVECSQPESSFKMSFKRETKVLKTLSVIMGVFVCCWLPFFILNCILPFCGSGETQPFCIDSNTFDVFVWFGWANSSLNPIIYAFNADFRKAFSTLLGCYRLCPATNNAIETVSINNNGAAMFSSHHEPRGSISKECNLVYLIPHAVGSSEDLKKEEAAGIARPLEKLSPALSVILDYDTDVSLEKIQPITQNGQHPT
M1 antagonist: antagonists of rat M1 muscarinic receptor | CHO-M1 cells, Fluo-4 calcium, ACh EC80 antagonist mode; stronger effect = lower value | B-score at 10 µM | 64,000 compounds, 3.4% hits | AID 628, 2007;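 active means calcium fluorescence response, raw or row-and-column corrected B-score, differing from the plate sample mean either way at a set confidence level, mostly lower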
Numbers stand for hits; n = inactive; x = no result given.

SMILES | mHtt clearance | M1 ag | AP ELISA ortho | D1 allo mod | M1 antagonist
COc1ccc(OC)c(-n2c(C)nc3cc(C(=O)O)ccc32)c1 | 73.5 | n | n | n | n
O=S(=O)(CCn1cccc1)CCn1cccc1 | n | n | n | n | 2.2
COc1ccccc1N1CCN(c2ccc(-c3ccccc3)nn2)CC1 | x | n | n | -5.4 | n
COc1ccc(S(N)(=O)=O)cc1C(=O)NCC1(N2CCCCC2)CCCCC1 | x | n | n | n | n
COc1ccc(C)cc1N(C(=O)CNC(=O)c1ccco1)C(C(=O)NC1CCCC1)c1cccnc1 (centres undefined) | n | n | n | n | n
CC(=O)C1C(c2ccccc2OC(F)F)NC(=O)NC1(O)C(F)(F)F (centres undefined) | n | n | n | x | n
C=CCOC(=O)C1=C(C)NC(C)=C(C(=O)OCC=C)C1/C=C/c1ccccc1 | n | x | x | x | x
CCOc1cc(S(=O)(=O)NCc2ccco2)c(OCC)cc1-n1cnnn1 | n | n | n | n | n
COc1cccc(NC(=O)NCCCN2CCN(c3ccc(F)cc3)CC2)c1 | n | n | n | -5.09 | n
O=C1OCCC1N1C(=O)c2ccccc2S1(=O)=O (centres undefined) | n | n | n | -4.3 | n
CCN1/C(=C2\OC(=S)N(C)C2=O)Sc2ccccc21 | n | x | x | x | x
CC1CCN(CC(O)COc2cccc(F)c2)CC1 (centres undefined) | x | n | n | n | n
Cn1c(C(=O)Nc2ccc3c(c2)OCCO3)cc2sccc21 | x | n | n | -2.67 | n
O=C(CN1C(=O)C2CC=CCC2C1=O)OCCN1C(=O)c2ccccc2C1=O (centres undefined) | x | n | n | n | n
COc1ccc(OC)c(C2C(C(=O)Nc3cccnc3)=C(C)NC3=C2C(=O)CCC3)c1 (centres undefined) | n | n | n | n | n
CCOC(=O)COc1ccc(C(=O)NC2CCCCC2)cc1 | x | n | n | -5.63 | n
O=c1cc(-c2ccccc2)[nH]c2nc3ccccc3n12 | x | n | n | -6.5 | n
O=C(O)CC(c1ccccc1)c1ccccc1 | 86 | n | n | n | n
CCOc1ccc(Cl)cc1S(=O)(=O)N1CCCC1 | x | n | n | n | n
CC(=O)Nc1ccc(NC(=O)CSC2=NCCS2)cc1 | n | n | n | n | n
CC(C)c1nc(N2CCN(C(=O)c3ccco3)CC2)c2c3c(sc2n1)CCCC3 | n | n | n | n | n
CCCCCNC(=O)C(C#N)c1nc2ccccc2nc1N1CC(C)OC(C)C1 (centres undefined) | x | n | x | x | n
Fc1ccc(OCc2nn3cnnc3s2)cc1 | x | x | n | -4 | x
CS/C(=N\S(=O)(=O)c1cccs1)NC(=O)CSc1nc2ccccc2s1 | n | n | n | x | n
COc1cc(C2c3c(oc4c(C)cc(C)cc4c3=O)C(=O)N2Cc2cccnc2)ccc1O (centres undefined) | x | n | n | 11.5 | n
SMILES | mHtt clearance | M1 ag | AP ELISA ortho | D1 allo mod | M1 antagonist
CC(Oc1ccc(C(=O)NC2CCCCC2)cc1)C(=O)O (centres undefined) | n | n | n | n | n
CCCS(=O)(=O)N1CCC(C(=O)NCC2CCCO2)CC1 (centres undefined) | n | n | n | n | n
CC(C)Nc1ncnc2c1cnn2-c1ccccc1 | n | n | n | -4.42 | n
Cn1cc(SCC(=O)Nc2nc3ccccc3s2)c2ccccc21 | n | n | n | x | n
c1ccc2c(c1)OCC(c1nn3c(Cn4nnc5ccccc54)nnc3s1)O2 (centres undefined) | n | -3.2 | n | n | n
CCN(CC)C(=O)C1CCCN(c2ncnc3c2cnn3-c2ccc(Cl)cc2)C1 (centres undefined) | x | n | n | -3.6 | n
Cc1ccc(Cn2c(NCCCn3ccnc3)nc3c2c(=O)n(C)c(=O)n3C)cc1 | x | n | n | n | n
CCOc1ccc(C2C=C(c3ccc(C)cc3)Nc3nnnn32)cc1 (centres undefined) | n | n | n | n | n
CCc1ccccc1NC(=O)CSC1=C(C#N)C(c2ccc3c(c2)OCO3)C2=C(CCCC2=O)N1 (centres undefined) | 72.8 | n | n | n | n
CCn1cc(C(=O)NCCCN2CCC(C)CC2)c2cc(OC)c(OC)cc2c1=O | x | n | n | n | n
CCCc1[nH]nc2c1C(c1ccccc1OC)C(C#N)=C(N)O2 (centres undefined) | n | n | n | n | n
Nc1nc(N2CCN(C/C=C/c3ccccc3)CC2)nc2ccccc12 | n | n | n | n | n
CC(C)C(=O)c1cc2c(cc1NC(=O)c1cccs1)OCCO2 | n | x | x | x | x
CN(C)S(=O)(=O)c1ccc(/C(O)=C2/C(=O)C(=O)N(CCN3CCCCC3)C2c2cccnc2)cc1 (centres undefined) | x | n | n | n | n
Cc1ccc(-c2cc(C(=O)N3CCCC3)no2)cc1 | x | n | n | -5.16 | n
COc1cc(NC(=O)c2ccc(C)cc2)c(OC)cc1NC(=O)CN1CCCCC1 | n | x | x | x | x
Cc1c(C)n(Cc2ccccc2)c2ncnc(N)c12 | x | n | n | -2.84 | n
Cc1cccc(NC(=O)C2CCCN2S(=O)(=O)c2cccc3cccnc23)c1 (centres undefined) | n | n | n | n | 0.736
O=C(Cn1cc(C(F)(F)F)ccc1=O)N1CCN(S(=O)(=O)c2ccc(Cl)cc2)CC1 | n | n | n | n | n
O=S(=O)(NCCCN1CCN(c2ccccc2F)CC1)c1cccc2cccnc12 | x | n | n | -2.88 | n
CCOc1ccc(OCc2cccc(C(=O)N3CCOCC3)c2)cc1 | x | n | n | -6.7 | n
O=C(NCCCn1ccnc1)c1cc2c(s1)CCCCC2 | x | n | n | n | n
CCN(CC)c1ccc2c(c1)oc(=O)c1c(Cl)cc(=O)oc12 | n | 44.8 | n | n | n
CCn1c(=O)cc(SCC(=O)NCc2cccnc2)c2ccccc21 | x | n | n | n | n
Cc1ccc(C(C)C)c(OCC(O)CN2CC(C)OC(C)C2)c1 (centres undefined) | x | n | x | -3.5 | n
SMILES | mHtt clearance | M1 ag | AP ELISA ortho | D1 allo mod | M1 antagonist
Cc1cnn(C(=O)c2ccccc2Br)c1 | x | n | n | n | n
CCc1nc(NCCCN2CCOCC2)c2oc3ccccc3c2n1 | x | n | n | n | n
Cn1c(Cl)nc2ccccc21 | x | n | n | n | n
COc1ccc(OC)c(NC(=O)C2C3C=CC(C3)C2C(=O)NCc2ccccn2)c1 (centres undefined) | x | n | x | n | n
Cc1c(C(=O)Nc2ccncc2)sc2nc(-c3ccccc3)cn12 | x | n | n | -4.51 | n
CCCCNC(=O)CNC(=O)c1cccs1 | n | x | x | x | x
CCCOc1cc(C)c(S(=O)(=O)n2ccc(C)n2)cc1C | n | n | n | n | n
O=C(/C=C/Nc1ccccc1Br)c1ccccn1 | x | n | n | -8.1 | n
COc1cc(C2NC(C(=O)O)CS2)ccc1OCc1ccccc1C#N (centres undefined) | x | x | n | -2.8 | x
CCOC(=O)c1c(C)n(C)c2ccc(OCC(O)Cn3c(C)nc4ccccc43)cc12 (centres undefined) | n | 2.15 | x | n | n

Bioassay records deposited in PubChem by several laboratories.
